Activity calls are given as the source filed them. The calls are words filed in the database; no cut-off is given here.
Tests used:
Interstitial collagenase = biological target: T1, Interstitial collagenase (Homo sapiens, UniProt P03956); test: Inhibition of recombinant human MMP-1 using Mca-Lys-Pro-Leu-Gly-Leu-Dap(Dnp)-Ala-Arg-NH2 as substrate preincubated for 3 hrs followed by substrate addition measured every 10 secs for 15 mins by fluorometric assay
T1 sequence (P03956 whole entry): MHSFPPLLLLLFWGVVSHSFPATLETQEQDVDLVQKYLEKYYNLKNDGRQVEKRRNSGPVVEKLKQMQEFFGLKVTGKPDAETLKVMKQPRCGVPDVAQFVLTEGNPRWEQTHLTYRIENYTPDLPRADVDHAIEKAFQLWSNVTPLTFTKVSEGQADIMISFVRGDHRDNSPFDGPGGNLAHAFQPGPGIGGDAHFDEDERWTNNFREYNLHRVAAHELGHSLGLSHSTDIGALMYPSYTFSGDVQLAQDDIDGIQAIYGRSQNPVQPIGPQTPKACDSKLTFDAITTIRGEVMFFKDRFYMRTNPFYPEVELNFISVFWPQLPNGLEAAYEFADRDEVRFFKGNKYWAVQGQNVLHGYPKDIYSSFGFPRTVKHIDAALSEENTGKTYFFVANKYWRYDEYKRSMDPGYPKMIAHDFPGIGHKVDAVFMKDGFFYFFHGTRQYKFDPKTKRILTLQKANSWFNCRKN

[1] = biological target: 72 kDa type IV collagenase (Homo sapiens, UniProt P08253); test: Inhibition of recombinant human MMP-2 using Mca-Lys-Pro-Leu-Gly-Leu-Dap(Dnp)-Ala-Arg-NH2 as substrate preincubated for 3 hrs followed by substrate addition measured every 10 secs for 15 mins by fluorometric assay
72 kDa type IV collagenase, sequence (P08253 whole entry): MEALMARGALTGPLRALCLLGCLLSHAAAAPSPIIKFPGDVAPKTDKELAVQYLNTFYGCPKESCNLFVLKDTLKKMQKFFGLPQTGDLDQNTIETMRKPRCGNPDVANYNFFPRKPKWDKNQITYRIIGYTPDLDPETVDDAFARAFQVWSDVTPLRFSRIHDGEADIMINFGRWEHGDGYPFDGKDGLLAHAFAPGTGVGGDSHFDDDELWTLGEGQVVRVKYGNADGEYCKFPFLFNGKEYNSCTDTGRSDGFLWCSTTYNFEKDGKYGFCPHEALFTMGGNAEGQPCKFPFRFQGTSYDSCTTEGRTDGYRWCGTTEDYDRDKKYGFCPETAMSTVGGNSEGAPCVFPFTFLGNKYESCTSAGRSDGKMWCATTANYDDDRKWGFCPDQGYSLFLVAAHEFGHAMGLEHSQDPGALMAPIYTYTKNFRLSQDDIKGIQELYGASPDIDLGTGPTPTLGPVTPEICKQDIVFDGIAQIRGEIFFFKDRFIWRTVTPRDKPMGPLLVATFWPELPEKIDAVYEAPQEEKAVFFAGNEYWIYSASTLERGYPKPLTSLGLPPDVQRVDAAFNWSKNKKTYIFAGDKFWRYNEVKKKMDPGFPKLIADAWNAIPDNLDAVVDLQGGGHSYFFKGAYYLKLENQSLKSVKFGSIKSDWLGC

[2] = Metal chelating activity assessed as compound-Zn2+ complex formation by measuring free metal ion levels at compound to metal molar ratio 10 at pH 6 by potentiometric titration method
[3] = Metal chelating activity assessed as compound-Zn2+ complex formation at 1:2 metal to compound molar ratio at pH 3 to 8 by potentiometric titration method
Summary of the method: (§1)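 pH-potentiometric titration in 60% w/w DMSO/H2O, 25.0 ± 0.1 °C, I 0.1 M KCl, 0.1 M KOH titrant. Glass electrode calibrated with HCl/KOH via Gran's method. Ligand (4−7) × 10−4 M at Zn:L 0:1, 1:1 and 1:2, in duplicate. pKw 15.75. Constants were fitted in Hyperquad with a Zn(II) hydrolysis model included.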

[4] = Protonation constant, log K of the compound; type: physicochemical; settings: 60% w/w DMSO/H2O; summary of the method: as §1
[5] = biological target: Matrix metalloproteinase-14 (Homo sapiens, UniProt P50281); test: Inhibition of recombinant human MMP-14 catalytic domain using Mca-Lys-Pro-Leu-Gly-Leu-Dap(Dnp)-Ala-Arg-NH2 as substrate preincubated for 3 hrs followed by substrate addition measured every 10 secs for 15 mins by fluorometric assay
[6] = biological target: Matrix metalloproteinase-9 (Homo sapiens, UniProt P14780); test: Inhibition of recombinant human MMP-9 using Mca-Lys-Pro-Leu-Gly-Leu-Dap(Dnp)-Ala-Arg-NH2 as substrate preincubated for 3 hrs followed by substrate addition measured every 10 secs for 15 mins by fluorometric assay
Matrix metalloproteinase-9, sequence (P14780 whole entry): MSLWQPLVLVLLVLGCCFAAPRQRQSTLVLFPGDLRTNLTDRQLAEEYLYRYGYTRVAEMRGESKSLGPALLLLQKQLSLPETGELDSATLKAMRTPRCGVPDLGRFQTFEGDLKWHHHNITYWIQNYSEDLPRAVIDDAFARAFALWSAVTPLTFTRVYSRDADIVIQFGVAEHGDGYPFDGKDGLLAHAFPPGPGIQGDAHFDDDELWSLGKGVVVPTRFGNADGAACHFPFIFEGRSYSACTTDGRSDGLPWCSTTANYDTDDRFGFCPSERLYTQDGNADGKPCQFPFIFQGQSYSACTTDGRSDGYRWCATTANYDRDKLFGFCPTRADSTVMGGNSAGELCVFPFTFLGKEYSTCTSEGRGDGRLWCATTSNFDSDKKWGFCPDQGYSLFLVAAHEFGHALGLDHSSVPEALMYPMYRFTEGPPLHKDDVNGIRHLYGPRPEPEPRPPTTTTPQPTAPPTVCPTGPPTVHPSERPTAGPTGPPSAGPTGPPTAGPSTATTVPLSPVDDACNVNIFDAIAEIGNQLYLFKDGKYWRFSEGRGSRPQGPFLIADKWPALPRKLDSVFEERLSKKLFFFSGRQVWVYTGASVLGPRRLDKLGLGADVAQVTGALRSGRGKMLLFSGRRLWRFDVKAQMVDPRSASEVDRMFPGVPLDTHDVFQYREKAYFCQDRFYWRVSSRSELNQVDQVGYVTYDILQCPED

[7] = Metal chelating activity assessed as compound-Zn2+ complex formation at 1:1 metal to compound molar ratio at pH 3 to 8 by potentiometric titration method; summary of the method: as §1
[8] = biological target: Macrophage metalloelastase (Homo sapiens, UniProt P39900); test: Inhibition of recombinant human MMP-12 using Mca-Lys-Pro-Leu-Gly-Leu-Dap(Dnp)-Ala-Arg-NH2 as substrate preincubated for 3 hrs followed by substrate addition measured every 10 secs for 15 mins by fluorometric assay
Macrophage metalloelastase, sequence (P39900 whole entry): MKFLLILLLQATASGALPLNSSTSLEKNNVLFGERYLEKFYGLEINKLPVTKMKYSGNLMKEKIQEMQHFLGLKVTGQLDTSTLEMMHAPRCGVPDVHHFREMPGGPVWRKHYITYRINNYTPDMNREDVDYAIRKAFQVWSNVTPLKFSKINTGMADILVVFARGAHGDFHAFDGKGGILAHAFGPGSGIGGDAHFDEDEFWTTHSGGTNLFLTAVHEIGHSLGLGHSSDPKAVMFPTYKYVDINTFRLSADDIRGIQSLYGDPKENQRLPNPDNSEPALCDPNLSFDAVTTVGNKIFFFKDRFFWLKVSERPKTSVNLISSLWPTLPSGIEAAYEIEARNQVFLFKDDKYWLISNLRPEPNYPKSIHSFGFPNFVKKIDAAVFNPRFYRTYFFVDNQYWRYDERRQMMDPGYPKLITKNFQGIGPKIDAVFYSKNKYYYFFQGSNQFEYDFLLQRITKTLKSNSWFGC

[9] = Metal chelating activity assessed as compound-Zn2+ complex formation at 1:1 metal to compound molar ratio at pH 3 to 8 by 1H NMR method
Homo sapiens [10] = species on record: Homo sapiens; test: Selectivity ratio of IC50 for recombinant human MMP-9 to IC50 for recombinant human MMP-12
Homo sapiens [11] = species on record: Homo sapiens; test: Selectivity ratio of IC50 for recombinant human MMP-14 catalytic domain to IC50 for recombinant human MMP-12
Homo sapiens [12] = species on record: Homo sapiens; test: Selectivity ratio of IC50 for recombinant human MMP-2 to IC50 for recombinant human MMP-12
[13] = Drug level in KCl/DMSO/water solution treated with 2-(2-((4'-Methoxy-[1,1'-biphenyl]-4-yl)sulfonyl)phenyl)-acetic hydroxamic acid; type: physicochemical; settings: buffer

Row | SMILES | IC50 (Interstitial collagenase) [µM] | IC50 [1] [nM] | log(activity) [2] | Activity [3] | log K [4] | IC50 [5] [µM] | IC50 [6] [µM] | Activity [7] | IC50 [8] [nM] | Activity [9] | Ratio IC50 (Homo sapiens [10]) | Ratio IC50 (Homo sapiens [11]) | Ratio IC50 (Homo sapiens [12]) | Drug metabolism [13]
1 | COc1ccc(-c2ccc(S(=O)(=O)c3ccccc3CC(=O)NS(=O)(=O)C(F)(F)F)cc2)cc1 | – | 2500 | 6.91 | inactive | < 2 | – | 24.5 | Active | 7500 | Active | – | – | – | –
2 | COc1ccc(-c2ccc(Sc3ccccc3C(=O)CS(C)(=O)=O)cc2)cc1 | – | 230000 | – | – | – | – | 332 | – | 230000 | – | – | – | – | –
3 | COc1ccc(-c2ccc(Sc3ccccc3CC(=O)NS(C)(=O)=O)cc2)cc1 | – | – | 6.1 | inactive | 5.5 | – | 18 | Active | 3300 | Active | – | – | – | –
4 | COc1ccc(-c2ccc(S(=O)(=O)c3ccccc3CC(=O)NS(C)(=O)=O)cc2)cc1 | – | 3600 | 6.56 | Active | 5.5 | – | 3.7 | Active | 3500 | Active | – | – | – | –
5 | COc1ccc(-c2ccc(Sc3ccccc3CC(=O)NS(=O)(=O)C(F)(F)F)cc2)cc1 | – | 46000 | 6.75 | inactive | < 2 | – | 50 | Active | 2100 | Active | – | – | – | –
6 | COc1ccc(-c2ccc(S(=O)(=O)c3ccccc3CC(=O)O)cc2)cc1 | – | – | 6.1 | Active | – | – | – | Active | – | – | – | – | – | Metabolite_Detected
7 | COc1ccc(-c2ccc(S(=O)(=O)c3ccccc3C(=O)CS(C)(=O)=O)cc2)cc1 | – | > 10000 | – | – | – | – | > 10 | – | > 10000 | – | – | – | – | –

Continued by falling IC50 [8], values first:

Row | IC50 (Interstitial collagenase) [µM] | IC50 [1] [nM] | log(activity) [2] | Activity [3] | log K [4] | IC50 [5] [µM] | IC50 [6] [µM] | Activity [7] | IC50 [8] [nM] | Activity [9] | Ratio IC50 (Homo sapiens [10]) | Ratio IC50 (Homo sapiens [11]) | Ratio IC50 (Homo sapiens [12]) | Drug metabolism [13] | SMILES
8 | – | – | – | – | – | – | – | – | 600 | – | – | – | – | – | COc1ccc(-c2ccc(S(=O)(=O)c3ccccc3CP(=O)(O)O)cc2)cc1
9 | – | 1350 | 6.14 | Active | – | – | 14.3 | Active | 510 | – | – | – | – | – | COc1ccc(-c2ccc(S(=O)(=O)c3ccccc3C(CCC(=O)O)C(=O)O)cc2)cc1 (centres undefined)
10 | – | 250 | – | – | – | – | 1.12 | – | 250 | – | – | – | – | – | COc1ccc(-c2ccc(Sc3ccccc3CP(=O)(O)O)cc2)cc1
11 | > 10 | 414 | 6.13 | Active | 9.03 to 9.35 | 4 | 1.43 | Active | 40 | – | – | – | – | – | COc1ccc(-c2ccc(S(=O)(=O)c3ccccc3C3CCC(=O)N(O)C3=O)cc2)cc1 (centres undefined)
12 | – | – | 6.04 | inactive | – | – | – | Active | 40 | – | – | – | – | – | COc1ccc(-c2ccc(Sc3ccccc3CC(=O)O)cc2)cc1
13 | 260 | 670 | 6.05 | Active | 9.03 to 9.35 | 40 | 5.8 | Active | 33 | – | 176 | 1200 | 20 | – | COc1ccc(-c2ccc(Sc3ccccc3C3CCC(=O)N(O)C3=O)cc2)cc1 (centres undefined)
14 | – | 660 | 6.04 | Active | – | – | 2.96 | Active | 26 | – | – | – | – | – | COc1ccc(-c2ccc(Sc3ccccc3C(CCC(=O)O)C(=O)O)cc2)cc1 (centres undefined)
15 | 250 | – | 6.04 | Active | 10.29 | 2 | – | Active | 4 | – | – | – | – | – | COc1ccc(-c2ccc(Sc3ccccc3CC(=O)NO)cc2)cc1
